The values that follow come from ChEMBL document CHEMBL1765076, “17,20-Lyase inhibitors. Part 3: Design, synthesis, and structure-activity relationships of biphenylylmethylimidazole derivatives as novel 17,20-lyase inhibitors” (Bioorg Med Chem, 2011).

Assay [1] relates to Cynomolgus monkey. Description: Antiandrogenic activity in cynomolgus monkey assessed as serum testosterone level at 3 mg/kg, po after 5 hrs (reference value: 98 +/- 33%). The class given is functional, Macaca fascicularis.
Assay [2] concerns Cynomolgus monkey. As to the kind of experiment: Antiandrogenic activity in cynomolgus monkey assessed as serum DHEA level at 3 mg/kg, po after 2 hrs (reference value: 116 +/- 95%). The class given is functional, Macaca fascicularis.
Assay [3] has as its system Cynomolgus monkey. As to the kind of experiment: Antiandrogenic activity in cynomolgus monkey assessed as serum DHEA level at 3 mg/kg, po after 5 hrs (reference value: 148 +/- 53%). The class given is functional, Macaca fascicularis.
Assay [4] has as its target T1, Steroid 17-alpha-hydroxylase/17,20 lyase (Rattus norvegicus, UniProt P11715).
T1 sequence (P11715 whole entry): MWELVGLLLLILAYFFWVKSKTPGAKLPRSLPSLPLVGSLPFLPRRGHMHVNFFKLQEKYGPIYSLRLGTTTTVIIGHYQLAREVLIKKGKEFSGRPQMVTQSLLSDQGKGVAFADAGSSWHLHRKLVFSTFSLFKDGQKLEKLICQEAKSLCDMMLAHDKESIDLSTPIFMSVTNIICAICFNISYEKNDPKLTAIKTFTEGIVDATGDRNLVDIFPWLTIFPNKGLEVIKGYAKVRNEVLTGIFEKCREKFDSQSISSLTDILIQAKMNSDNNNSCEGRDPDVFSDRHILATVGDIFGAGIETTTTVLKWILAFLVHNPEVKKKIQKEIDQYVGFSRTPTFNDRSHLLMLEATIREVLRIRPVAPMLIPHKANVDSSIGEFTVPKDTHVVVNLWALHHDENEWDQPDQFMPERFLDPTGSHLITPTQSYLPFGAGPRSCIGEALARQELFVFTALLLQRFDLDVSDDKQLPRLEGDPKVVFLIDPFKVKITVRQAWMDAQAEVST
Description: Inhibition of 17,20 lyase activity in Sprague-Dawley rat testicular microsomes. Set-up: species or system Testis. In a few lines:
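Testicular microsomes came from 13-week-old male SD rats, prepared by homogenisation and centrifugation. Reactions contained 75 mM phosphate (pH 7.4), 7 µg microsomal protein, 10 nM [1,2-3H]-17α-hydroxyprogesterone, 5 mM NADPH and 1–1000 nM compound (final concentrations; DMF stocks diluted in water). Incubation was 15 min at 37 °C, stopped with ethyl acetate. IC50 is the concentration halving product formation.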

In assay [5] the target is T2, Steroid 17-alpha-hydroxylase/17,20 lyase (Homo sapiens, UniProt P05093).
T2 sequence (P05093 whole entry): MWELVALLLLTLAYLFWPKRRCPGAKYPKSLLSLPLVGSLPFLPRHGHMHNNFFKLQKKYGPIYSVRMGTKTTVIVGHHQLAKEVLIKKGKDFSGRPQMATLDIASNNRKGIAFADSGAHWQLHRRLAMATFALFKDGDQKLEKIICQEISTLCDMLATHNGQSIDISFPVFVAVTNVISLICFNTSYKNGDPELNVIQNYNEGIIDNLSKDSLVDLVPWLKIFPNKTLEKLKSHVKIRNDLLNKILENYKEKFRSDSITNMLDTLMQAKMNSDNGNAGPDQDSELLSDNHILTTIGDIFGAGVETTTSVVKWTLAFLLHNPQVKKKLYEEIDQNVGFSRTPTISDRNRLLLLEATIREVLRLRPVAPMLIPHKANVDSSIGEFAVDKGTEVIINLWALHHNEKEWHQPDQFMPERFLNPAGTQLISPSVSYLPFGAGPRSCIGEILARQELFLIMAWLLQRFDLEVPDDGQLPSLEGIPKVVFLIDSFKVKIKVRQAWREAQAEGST
Description: Inhibition of human 17,20 lyase activity.

Assay [6] concerns Cynomolgus monkey. As to the kind of experiment: Antiandrogenic activity in cynomolgus monkey assessed as serum testosterone level at 3 mg/kg, po after 2 hrs (reference value: 110 +/- 29%). The class given is functional, Macaca fascicularis.
In another assay the target is Cytochrome P450 3A4 (Homo sapiens, UniProt P08684). As to the kind of experiment: Inhibition of human CYP3A4 after 30 mins. The class given is ADME.
Cytochrome P450 3A4, sequence (P08684 whole entry): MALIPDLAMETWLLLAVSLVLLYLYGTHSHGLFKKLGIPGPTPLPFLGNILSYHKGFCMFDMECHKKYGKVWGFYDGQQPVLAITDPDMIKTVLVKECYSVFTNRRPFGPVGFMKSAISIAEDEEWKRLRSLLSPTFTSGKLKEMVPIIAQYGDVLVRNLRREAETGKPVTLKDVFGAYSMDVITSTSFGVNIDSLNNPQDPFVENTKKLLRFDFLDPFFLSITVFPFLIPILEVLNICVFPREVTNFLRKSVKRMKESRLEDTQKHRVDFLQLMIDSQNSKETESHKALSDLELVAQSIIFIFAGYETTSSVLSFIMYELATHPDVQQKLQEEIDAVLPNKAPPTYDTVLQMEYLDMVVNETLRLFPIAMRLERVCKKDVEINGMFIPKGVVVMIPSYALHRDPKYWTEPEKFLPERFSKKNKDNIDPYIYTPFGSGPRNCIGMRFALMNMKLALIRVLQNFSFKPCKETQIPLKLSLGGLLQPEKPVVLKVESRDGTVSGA
For a further assay, the species on record is Homo sapiens. As to the kind of experiment: Ratio of IC50 for human CYP3A4 to IC50 for human 17,20-lyase.

On to `CC(=O)Nc1cccc(-c2ccc([C@](O)(c3c[nH]cn3)C(C)C)cc2)c1`, for which the Activity worked out at 23% in the assay with Cynomolgus monkey [1], 23% in the assay on Cynomolgus monkey [2], 13% with Cynomolgus monkey [3] and 52% in the assay with Cynomolgus monkey [6]. The IC50 – broadly, the concentration at which inhibition is half-maximal – was 0.014 µM in assay [4] and 0.026 µM in assay [5].

In the case of `CC(=O)Nc1cccc(-c2ccc([C@@](O)(c3c[nH]cn3)C(C)C)cc2)c1`, the IC50 in assay [4] amounted to 0.77 µM; in assay [5], 0.34 µM.

Regarding `CC(=O)Nc1cccc(-c2ccc([C@](O)(c3cnc[nH]3)C(C)C)cc2)n1`, the IC50 in assay [4] was 0.033 µM; in assay [5], 0.026 µM; on Cytochrome P450 3A4, above 10 µM.

Turning to `CC(=O)Nc1cccc(-c2ccc([C@@](O)(c3cnc[nH]3)C(C)C)cc2)n1`, the results for the IC50 (in assay [4]; in assay [5]; at Cytochrome P450 3A4) were above 1 µM, 0.092 µM and above 10 µM, respectively.

For `CC[C@](O)(c1ccc(-c2cccc(NC(C)=O)c2)cc1)c1c[nH]cn1`, the IC50 in assay [4] is 0.019 µM; in assay [5], 0.022 µM; against Cytochrome P450 3A4, above 10 µM. For the same compound, the Ratio IC50 in the assay filed under Homo sapiens is above 300.

`CC[C@@](O)(c1ccc(-c2cccc(NC(C)=O)c2)cc1)c1c[nH]cn1`: the IC50 in assay [4] was 0.45 µM; in assay [5] it was 0.24 µM; against Cytochrome P450 3A4, above 10 µM.

Take `CC(=O)Nc1cccc(-c2ccc([C@](O)(c3c[nH]cn3)C(C)C)cc2)n1`: in the assay listed under Homo sapiens, the Ratio IC50 was above 300.

For the compound `COc1ccc(-c2cccc(C(O)(c3c[nH]cn3)C(C)C)c2)cc1` (racemic), the IC50 in assay [5] turned out to be 0.13 µM; against Cytochrome P450 3A4 it was 2 µM. In addition, the Ratio IC50 in the assay filed under Homo sapiens was 15.

Take `CC(C)C(O)(c1cccc(-c2ccc(F)cc2)c1)c1c[nH]cn1` (racemic): the values for the IC50 (in assay [5]; on Cytochrome P450 3A4) were 0.019 µM and 2.1 µM, respectively. In the assay listed under Homo sapiens, the Ratio IC50 amounted to 111.

For the compound `CC(C)C(O)(c1cccc(-c2ccc(Cl)cc2)c1)c1c[nH]cn1` (racemic), the IC50 in assay [4] stood at 0.019 µM; in assay [5] it was 0.049 µM; on Cytochrome P450 3A4, 2.4 µM. For the same compound, the Ratio IC50 in the assay filed under Homo sapiens is 49.

`CC(C)C(O)(c1ccc(-c2ccccc2)cc1)c1c[nH]cn1` (racemic): the IC50 was 0.033 µM in assay [4], 0.033 µM in assay [5] and 3.7 µM against Cytochrome P450 3A4. Besides, the Ratio IC50 in the assay listed under Homo sapiens is 112.

As to `COc1ccc(-c2ccc(C(O)(c3c[nH]cn3)C(C)C)cc2)cc1` (racemic), the IC50 in assay [4] turned out to be 0.12 µM; in assay [5] it was 0.054 µM; on Cytochrome P450 3A4, 4.9 µM. Also, the Ratio IC50 in the assay listed under Homo sapiens turned out to be 91.

In the case of `CC(C)C(O)(c1ccc(-c2ccc(F)cc2)cc1)c1c[nH]cn1` (racemic), the IC50 in assay [5] stood at 0.027 µM; on Cytochrome P450 3A4, 5.3 µM. The Ratio IC50 in the assay listed under Homo sapiens turned out to be 196.

For the compound `CC(C)C(O)(c1ccc(-c2ccc(Cl)cc2)cc1)c1c[nH]cn1` (racemic), the values for the IC50 (in assay [4]; in assay [5]; at Cytochrome P450 3A4) were 0.029 µM, 0.028 µM and 7.6 µM, respectively. Besides, the Ratio IC50 in the assay listed under Homo sapiens was 271.

On to `CC(=O)Nc1cccc(-c2ccc(C(O)(c3c[nH]cn3)C(C)C)cc2)c1` (racemic), for which the IC50 in assay [4] came out at 0.017 µM; in assay [5], 0.024 µM.

Turning to `CC(=O)Nc1ccc(-c2ccc(C(O)(c3c[nH]cn3)C(C)C)cc2)cc1` (racemic), the figures for the IC50 (in assay [4]; in assay [5]; on Cytochrome P450 3A4) were 0.024 µM, 0.12 µM and 1 µM, respectively.

Consider `CNC(=O)c1cccc(-c2ccc(C(O)(c3c[nH]cn3)C(C)C)cc2)c1` (racemic), for which the IC50 in assay [4] worked out at 0.049 µM; in assay [5] it was 0.044 µM; against Cytochrome P450 3A4 it was 8.1 µM.

With `CNS(=O)(=O)c1cccc(-c2ccc(C(O)(c3cnc[nH]3)C(C)C)cc2)c1` (racemic), the IC50 worked out at 0.071 µM in assay [4], 0.16 µM in assay [5] and 3.3 µM on Cytochrome P450 3A4.

`CNC(=O)Nc1cccc(-c2ccc(C(O)(c3c[nH]cn3)C(C)C)cc2)c1` (racemic): the IC50 in assay [4] stood at 0.024 µM; in assay [5], 0.021 µM; against Cytochrome P450 3A4, 5.5 µM.

On to `CC(C)C(O)(c1ccc(-c2ccccn2)cc1)c1c[nH]cn1` (racemic), for which the results for the IC50 (in assay [4]; in assay [5]; against Cytochrome P450 3A4) were 0.21 µM, 0.15 µM and 5.2 µM, respectively.

With `CC(=O)Nc1cccc(-c2ccc(C(O)(c3c[nH]cn3)C(C)C)cc2)n1` (racemic), the IC50 in assay [4] was 0.053 µM; in assay [5], 0.036 µM; against Cytochrome P450 3A4, above 10 µM.

Regarding `CC(=O)Nc1cccc(-c2ccc(C(C)(O)c3c[nH]cn3)cc2)c1` (racemic), the IC50 in assay [4] is 0.062 µM; in assay [5], 0.038 µM; on Cytochrome P450 3A4, above 10 µM.

As to `CCC(O)(c1ccc(-c2cccc(NC(C)=O)c2)cc1)c1c[nH]cn1` (racemic), the IC50 in assay [4] is 0.025 µM; in assay [5], 0.04 µM; at Cytochrome P450 3A4, above 10 µM.

Turning to `CC(=O)Nc1cccc(-c2ccc(C(O)(c3c[nH]cn3)C3CC3)cc2)c1` (racemic), the IC50 was found to be 0.081 µM in assay [4], 0.045 µM in assay [5] and 5.5 µM on Cytochrome P450 3A4.

Consider `CC(=O)Nc1cccc(-c2ccc(C(O)c3cnc[nH]3)cc2)c1` (racemic), for which the figures for the IC50 (in assay [4]; in assay [5]; at Cytochrome P450 3A4) were 0.32 µM, 0.077 µM and above 10 µM, respectively.

In the case of `COc1ccc2cc(C(O)(c3c[nH]cn3)C(C)C)ccc2c1` (racemic), the IC50 against Cytochrome P450 3A4 is below 1 µM.
